Tested on: Caco-2 cells
Experiment: Caco-2 cellular uptake study
Assay type: in vitro ADME, human
Conditions: verapamil 50 µg/ml, 1 or 3 h
How it was run: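 Caco-2 cells (DMEM, 20% FBS, 37 °C, 5% CO2) seeded at 5 × 10⁴/well and grown 24 h. Test compound as SNEDDS or solution (equivalent CTX 5 µg/ml) given with verapamil 50 µg/ml, 1 or 3 h at 37 °C. Washed three times with ice-cold PBS, sonicated in water (100 W), lysed, spun 13,000 rpm 10 min. CTX by HPLC; handling matched the no-inhibitor uptake arm.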

## CO[C@H]1C(=O)[C@]2(C)[C@@H](OC)C[C@H]3OC[C@@]3(OC(C)=O)[C@H]2[C@H](OC(=O)c2ccccc2)[C@]2(O)C[C@H](OC(=O)[C@H](O)[C@@H](NC(=O)OC(C)(C)C)c3ccccc3)C(C)=C1C2(C)C [CTX, cabazitaxel]
  Change of Caco-2 uptake after adding P-gp inhibitor: no significant difference
